Source: PubChem (The Scripps Research Institute Molecular Screening Center)
Most compounds without a hit are left out; they make up all but 2.5% or so of the library.
TDP2 inh: human TDP2 enzyme inhibitors, primary screen, biochemical, epi absorbance, recombinant enzyme. Tyrosyl-DNA phosphodiesterase 2 (Homo sapiens), O95551. T5PNP hydrolysis, p-nitrophenol absorbance 415 nm. inhibition, % at 12.8 µM. hit rate 0.34% among 370,000. AID 720702, 2013;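 active = inhibition above the mean of all tested compounds plus 3 SD, set per campaign, cut at about 25% in these data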
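Material: recombinant human TDP2; quantity: TDP2 enzyme at 120 nM final; medium: Tris-HCl pH 7.5 with MgCl2; compound: single concentration, 12.8 µM nominal, with 1% DMSO; incubation: 2 h enzyme incubation at 37 °C; signal: epi absorbance; measure: percent inhibition; benchmarks: high control without enzyme, low control DMSO plus TDP2; repeats: singlicate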
GSTO1 inh: inhibitors of recombinant GSTO1, primary screen, counter-screen for RBBP9 inhibitor project, biochemical, fluorescence polarization; AID 1974, 2009; hit rate 1.1% among 300,000; inhibition, % at 5.96 µM; activity-based probe fluorescence polarization;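 active = inhibition above the campaign mean inhibition plus 3 SD, cut at about 35% in these data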
Target sequence (P78417 whole entry, looked up): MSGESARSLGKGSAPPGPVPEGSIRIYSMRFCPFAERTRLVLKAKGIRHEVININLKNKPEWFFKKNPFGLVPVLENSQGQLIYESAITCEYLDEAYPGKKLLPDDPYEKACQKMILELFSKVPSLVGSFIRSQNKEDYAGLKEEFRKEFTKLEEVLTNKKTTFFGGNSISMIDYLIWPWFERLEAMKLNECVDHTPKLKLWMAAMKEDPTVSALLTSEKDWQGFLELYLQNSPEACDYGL
E coli Lon inh: inhibitors of E. coli Lon protease, primary screen, biochemical, fluorescence polarization | purified E. coli Lon protease | inhibition, % at 7.94 µM | hit rate 0.42% among 360,000 | AID 602123, 2011; in the data active = inhibition above about 13%, passing the limit was not always enough
PAD4 FP inh: human PAD4 inhibitors, primary screen, biochemical, fluorescence polarization, 1536-well format | Protein-arginine deiminase type-4 (Homo sapiens), Q9UM07 | recombinant PAD4, RCA probe fluorescence polarization | inhibition, % at 6.36 µM | hit rate 0.41% among 330,000;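 active = percent inhibition above a cutoff equal to the mean of all tested compounds plus 3 SD, cut at about 15% in these data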
PRMT1 inh: PRMT1 methyltransferase inhibitors, primary screen, biochemical, fluorescence polarization; Protein arginine N-methyltransferase 1 (Homo sapiens), Q99873; hit rate 1.3% among 370,000; inhibition, % at 2.79 µM; recombinant PRMT1, activity-based probe fluorescence polarization;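 active = inhibition above about 21% made by adding two undisclosed values, limit read from the data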
PAD4 confirm: human PAD4 inhibitors, confirmation, biochemical, fluorescence polarization; shares compounds with PAD4 FP inh; recombinant PAD4, RCA probe fluorescence polarization; inhibition, % at 6.36 µM; hit rate 28% among 1,200; AID 488796, 2010;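 active = mean inhibition across replicates above the hit cutoff set by the earlier primary screen, cut at about 15% in these data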;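 note: inhibitors block active-site labeling by the probe so polarization falls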
A number is an active result.

What do the screens show for `Cc1ccc(S(=O)(=O)NC(=O)Nc2ccc(N(C)C)cc2)cc1`?
TDP2 inh: inactive; GSTO1 inh: 87; E coli Lon inh: inactive; PAD4 FP inh: 28; PRMT1 inh: 26; PAD4 confirm: inactive

How did C[C@H]1[C@H](NC(=O)c2cccc(Cl)c2)CC[C@@]23CCCN2C(=O)CCC[C@@H]13 do in these assays?
TDP2 inh: inactive; PRMT1 inh: inactive

Results for CCc1ccc([C@@H]2C[C@H]3[C@@H](CN2S(=O)(=O)c2ccc(C)cc2)C(=O)C[C@@H](c2ccc(C)cc2)N3S(=O)(=O)c2ccc(C)cc2)cc1 ?
TDP2 inh: inactive; E coli Lon inh: inactive; PRMT1 inh: inactive

Results for N#CC1=C(N)Oc2cc(N)ccc2C1c1ccccc1Cl (stereo unspecified) ?
TDP2 inh: inactive; E coli Lon inh: inactive; PRMT1 inh: inactive

How did CC(=O)c1cccc(NC(=O)CNC(=O)Cc2ccccc2)c1 do in these assays?
TDP2 inh: inactive; GSTO1 inh: inactive; E coli Lon inh: inactive; PAD4 FP inh: inactive; PRMT1 inh: inactive

What do the screens show for `COC(=O)C(F)(Sc1c(C)n(C)n(-c2ccccc2)c1=O)C(F)(F)F` (stereo unspecified)?
TDP2 inh: inactive; GSTO1 inh: inactive; E coli Lon inh: inactive; PAD4 FP inh: 48; PRMT1 inh: inactive; PAD4 confirm: 34

Results for Oc1ccc2ccccc2c1C=NCc1ccccc1 ?
TDP2 inh: inactive; GSTO1 inh: inactive; E coli Lon inh: inactive; PAD4 FP inh: 19; PRMT1 inh: inactive; PAD4 confirm: inactive

How did O=C(/C=C/c1ccccc1)C1=C(O)C(=O)N(CCO)C1c1ccccc1[N+](=O)[O-] (stereo unspecified) do in these assays?
TDP2 inh: inactive; GSTO1 inh: inactive; E coli Lon inh: inactive; PAD4 FP inh: 24; PRMT1 inh: inactive; PAD4 confirm: inactive

What do the screens show for `Cc1ccc(NC(=O)NNC(=O)CSC2CCc3ccccc32)c(C)c1` (stereo unspecified)?
TDP2 inh: inactive; PRMT1 inh: inactive

What do the screens show for `Cc1cccc2c1N(C(=O)c1ccco1)C(C)(C)c1ssc(=S)c1-2`?
TDP2 inh: inactive; GSTO1 inh: inactive; E coli Lon inh: inactive; PAD4 FP inh: 15; PRMT1 inh: inactive; PAD4 confirm: inactive

Results for Cc1cccc(C)c1-n1nnnc1C1c2ccccc2C(=O)N1CCc1ccc(O)cc1 (stereo unspecified) ?
TDP2 inh: inactive; E coli Lon inh: inactive; PRMT1 inh: inactive

Results for COC(=O)C1CN(Cc2cn(Cc3ccc(F)cc3)nn2)CCS(=O)(=O)N1Cc1ccc(OC)cc1 (stereo unspecified) ?
TDP2 inh: inactive; PRMT1 inh: inactive

What do the screens show for `Cc1ccc2c(c1)N(C(=O)c1ccco1)C(C)(C)c1ssc(=S)c1-2`?
TDP2 inh: inactive; GSTO1 inh: inactive; E coli Lon inh: inactive; PAD4 FP inh: 16; PRMT1 inh: inactive; PAD4 confirm: 24

What do the screens show for `CC1=CC2C3C(=O)N(c4ccccc4)C(=O)C3C1C(=O)C2(O)C(C)C` (stereo unspecified)?
TDP2 inh: inactive; PRMT1 inh: inactive

How did Cc1cccnc1NC(=O)CNC(=O)COc1ccccc1 do in these assays?
TDP2 inh: inactive; GSTO1 inh: inactive; E coli Lon inh: inactive; PAD4 FP inh: inactive; PRMT1 inh: inactive

What do the screens show for `COC(=O)c1sccc1NC(=O)c1ccc(OC)cc1OC`?
TDP2 inh: inactive; GSTO1 inh: inactive; E coli Lon inh: inactive; PAD4 FP inh: 25; PRMT1 inh: inactive; PAD4 confirm: inactive

Results for Cc1ccc(S(=O)(=O)N2CCCC2C(c2ccccc2O)c2cn(C)c3ccccc23)cc1 (stereo unspecified) ?
TDP2 inh: inactive; PRMT1 inh: inactive

Results for c1ccc2c(c1)Cn1nnnc1-2 ?
GSTO1 inh: inactive; E coli Lon inh: inactive; PAD4 FP inh: 33; PAD4 confirm: inactive

How did Oc1c(Cl)cc(Cl)c2cccnc12 do in these assays?
TDP2 inh: inactive; E coli Lon inh: inactive; PRMT1 inh: inactive
